These results are taken from ChEMBL document CHEMBL5107945, “Synthesis and biological evaluation of bergenin derivatives as new immunosuppressants” (RSC Med Chem, 2021).

Data set [1] can be described thus: Inhibition of ConA-induced proliferation of BALB/c mouse splenocyte at 10 uM incubated for 48 hrs by CCK-8 assay relative to control. The class given is functional. The procedure, abridged:
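Male BALB/c mouse splenocytes (6–8 weeks; red cells lysed with 0.84% NH4Cl), 5 × 10^5 cells/well in RPMI-1640 with 10% FBS and pen/strep, were stimulated with 5 μg/mL Con A with or without 10 μM compound for 48 h at 37 °C, 5% CO2. CCK-8 was added for 3 h and OD450 read. Inhibition was calculated against Con A-only wells; means ± SEM, ≥3 independent experiments.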

Data set [2] can be described thus: Cytotoxicity against human Jurkat cells assessed as reduction in cell viability incubated for 48 hrs by CCK-8 assay. The class given is toxicity, cell-based. The procedure, abridged: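 Human Jurkat T-leukemia cells in RPMI-1640 with 10% FBS and pen/strep, 2.5 × 10^4 cells/well, were exposed to serially diluted compound at 37 °C for 48 h. Viability was read by CCK-8 (3 h, OD450). IC50 is the concentration reducing viability to 50%.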
A general note: Tetrazolium dyes change colour on reduction, which living cells bring about.

Data set [3] is described as follows: Inhibition of ConA-induced IL-4 secretion in BALB/c mouse splenocyte at 10 uM incubated for 48 hrs by ELISA relative to control. The class given is functional. The procedure, abridged:
(§1)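 Male BALB/c splenocytes, 5 × 10^5 cells/well, were treated with Con A (5 μg/mL) plus compound at 5 or 10 μM for 48 h at 37 °C, 5% CO2. Plates were spun at 4 °C, 1500 rpm, 5 min. Cell-free supernatant IFN-γ or IL-4 was measured by capture-antibody ELISA. Inhibition was calculated against Con A-only wells; means ± SEM, ≥3 independent experiments.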
Background: An ELISA detects its analyte on a solid surface through an enzyme-linked reagent.

The nature of data set [4]: Inhibition of ConA-induced proliferation of BALB/c mouse splenocyte incubated for 48 hrs by CCK-8 assay relative to control. The class given is functional, cell-based. The procedure, abridged: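 IC50 was measured only for compounds giving over 50% inhibition at 10 μM. Con A (5 μg/mL)-stimulated male BALB/c splenocytes, 5 × 10^5 cells/well in RPMI-1640/10% FBS, were cultured 48 h at 37 °C, 5% CO2. Read-out was CCK-8, 3 h incubation, OD450. IC50 came from at least three independent tests.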

The nature of data set [5]: Inhibition of ConA-induced IFN-gamma secretion in BALB/c mouse splenocyte at 10 uM incubated for 48 hrs by ELISA relative to control. The class given is functional. The procedure, abridged: as §1
Data set [6] in a line: Selectivity index, ratio of IC50 for cytotoxicity against human Jurkat cells to IC50 for inhibition of ConA-induced proliferation of BALB/c mouse splenocyte. Conditions: mouse (splenocytes), ConA-stimulated mouse splenocytes, read-out: Ratio IC50. The class given is toxicity, cell-based. Put shortly:
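Ratio of Jurkat IC50 to splenocyte IC50. Jurkat: 2.5 × 10^4 cells/well, serial dilutions, 48 h, 37 °C, CCK-8 viability. Splenocytes: BALB/c cells, 5 × 10^5/well, with 5 μg/mL Con A, 48 h, 37 °C, 5% CO2, CCK-8 read at OD450.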

Data set [7] can be described thus: Inhibition of ConA-induced proliferation of BALB/c mouse splenocyte at 1 uM incubated for 48 hrs by CCK-8 assay relative to control. The class given is functional. The procedure, abridged:
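Positive-control condition: cyclosporine A at 1 μM in the same Con A (5 μg/mL)-stimulated BALB/c splenocyte culture, 5 × 10^5 cells/well, 48 h at 37 °C, 5% CO2. Proliferation was read by CCK-8 (3 h, OD450) against Con A-only wells.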

The inhibition is the relative decrease from the control value, in per cent. With `CCCCCOc1cc2c(c(OCCCCC)c1OC)[C@@H]1O[C@H](CO)[C@@H](O)[C@H](O)[C@H]1OC2=O`, the inhibition at 10 µM in data set [1] stood at 5.4%.
For orientation: IC50 means the concentration that gives 50% inhibition. As to `CCCCCCCOc1cc2c(c(OCCCCCCC)c1OC)[C@@H]1O[C@H](CO)[C@@H](O)[C@H](O)[C@H]1OC2=O`, the inhibition at 10 µM in data set [1] turned out to be 99%; in data set [3], 98.6%; in data set [5], 102%. Moreover, the concentration for half-maximal inhibition (IC50) at 48 h in data set [2] worked out at 4.18 µM. In data set [4], this compound gave an IC50 of 7.21 µM.
With `CCCCOc1cc2c(c(OCCCC)c1OC)[C@@H]1O[C@H](CO)[C@@H](O)[C@H](O)[C@H]1OC2=O`, in data set [1], the inhibition at 10 µM is -9.27%.
In the case of `CCCCCCCCOc1cc2c(c(OCCCCCCCC)c1OC)[C@@H]1O[C@H](CO)[C@@H](O)[C@H](O)[C@H]1OC2=O`, the inhibition at 10 µM in data set [1] was -21.5%.
Same read-out and setting: for `COc1c(OCc2ccccc2)cc2c(c1OCc1ccccc1)[C@@H]1O[C@H](CO)[C@@H](O)[C@H](O)[C@H]1OC2=O` the value was -5.95%; for `CCCCCCCCCCOc1cc2c(c(OCCCCCCCCCC)c1OC)[C@@H]1O[C@H](CO)[C@@H](O)[C@H](O)[C@H]1OC2=O`, 15.4%.
As for `COc1c(OCc2ccccc2)cc2c(c1OCc1ccccc1)[C@@H]1O[C@@H]3CO[C@@H](c4ccccc4)O[C@H]3[C@H](NS(C)(=O)=O)[C@H]1OC2=O`, in data set [6], the selectivity ratio was determined as 6. In addition, the inhibition at 10 µM worked out at 84.9% in data set [1], 67.5% in data set [3] and 71.1% in data set [5]. The IC50 at 48 h in data set [2] is 33.1 µM. The half-inhibitory concentration (IC50) in data set [4] came to 5.39 µM.
As to `COc1c(OCc2ccccc2)cc2c(c1OCc1ccccc1)[C@@H]1O[C@@H]3CO[C@@H](c4ccccc4)O[C@H]3[C@H](N)[C@H]1OC2=O`, the inhibition at 10 µM in data set [1] came out at 72.6%; in data set [3], 8.7%; in data set [5], 48.4%. Moreover, in data set [2], the IC50 at 48 h turned out to be 39.3 µM. Besides, the IC50 in data set [4] is 8.19 µM.
For the compound `COc1c(OCc2ccccc2)cc2c(c1OCc1ccccc1)[C@@H]1O[C@@H]3CO[C@@H](c4ccccc4)O[C@H]3[C@@H](O)[C@H]1OC2=O`, the inhibition at 10 µM in data set [1] worked out at 11.2%.
As for `COc1c(OCc2ccccc2)cc2c(c1OCc1ccccc1)[C@@H]1O[C@@H]3CO[C@@H](c4ccccc4)O[C@H]3[C@@H](OS(=O)(=O)C(F)(F)F)[C@H]1OC2=O`, the values for the inhibition at 10 µM in data set [1], in data set [3] and in data set [5] were 75.9%, 63.1% and 68.6%, respectively. Further, the half-inhibitory concentration (IC50) at 48 h in data set [2] is 44.2 µM. In data set [4], this compound displayed an IC50 of 8.05 µM.
For `CCCCCCCOc1cc2c(c(OCCCCCCC)c1OC)[C@@H]1O[C@H](CO)[C@@H](OCc3ccccc3)[C@H](O)[C@H]1OC2=O` the same measures were 69.8%, 51.4%, 51.3%, 16.1 µM and 10.6 µM.
In the case of `CCCCCCCOc1cc2c(c(OCCCCCCC)c1OC)[C@@H]1O[C@H](COCc3ccccc3)[C@@H](O)[C@H](O)[C@H]1OC2=O`, the inhibition at 10 µM in data set [1] came out at 99.4%; in data set [3], 95.9%; in data set [5], 99.6%. Besides, in data set [2], the half-inhibitory concentration (IC50) at 48 h was determined as 10.1 µM. In addition, in data set [4], the midpoint of inhibition, the IC50, lay at 7.66 µM.
With `CCCCCCCOc1cc2c(c(OCCCCCCC)c1OC)[C@@H]1O[C@@H]3CO[C@@H](c4ccccc4)O[C@H]3[C@H](O)[C@H]1OC2=O`, the inhibition at 10 µM in data set [1] is -6.83%.
Take `CCCCCCOc1cc2c(c(OCCCCCC)c1OC)[C@@H]1O[C@H](CO)[C@@H](O)[C@H](O)[C@H]1OC2=O`: the figures for the inhibition at 10 µM in data set [1], in data set [3] and in data set [5] were 98.1%, 61.9% and 67.4%, respectively. For the same compound, in data set [2], the IC50 at 48 h is 5.21 µM. In data set [4], this compound gave an IC50 of 8.16 µM.
Consider `COc1c(OCc2ccccc2)cc2c(c1OCc1ccccc1)[C@@H]1O[C@@H]3CO[C@@H](c4ccccc4)O[C@H]3[C@H](OS(=O)(=O)C(F)(F)F)[C@H]1OC2=O`, for which, in data set [1], the inhibition at 10 µM was -1.62%.
As to `COc1c(OCc2ccccc2)cc2c(c1OCc1ccccc1)[C@@H]1O[C@@H]3CO[C@@H](c4ccccc4)O[C@H]3[C@H](N=[N+]=[N-])[C@H]1OC2=O`, in data set [1], the inhibition at 10 µM was -2.26%.
On the same count and under the same terms, for `COc1c(O)cc2c(c1O)[C@@H]1O[C@@H]3CO[C@@H](c4ccccc4)O[C@H]3[C@H](O)[C@H]1OC2=O` the value was -3.78%.
As for `COc1c(OCc2ccccc2)cc2c(c1OCc1ccccc1)[C@@H]1O[C@@H]3CO[C@@H](c4ccccc4)O[C@H]3[C@H](O)[C@H]1OC2=O`, the selectivity ratio in data set [6] was 5.96. The inhibition at 10 µM in data set [1] is 91.4%; in data set [3], 76.9%; in data set [5] it was 71%. Also, the IC50 at 48 h in data set [2] turned out to be 21 µM. For the same compound, the IC50 in data set [4] came out at 3.52 µM.
Consider `COc1c(O)cc2c(c1O)[C@@H]1O[C@H](CO)[C@@H](O)[C@H](O)[C@H]1OC2=O` [BERGENIN], for which the inhibition at 10 µM in data set [1] is 11.7%; in data set [3], 18.3%; in data set [5], -6.2%.
Taken in the same sequence, the figures for `C[C@H]1C[C@H]2[C@@H]3CCC4=CC(=O)C=C[C@]4(C)[C@@]3(F)[C@@H](O)C[C@]2(C)[C@@]1(O)C(=O)CO` [BETAMETHASONE] were 89.6%, 96.9% and 99.3%.
As for `C/C=C/C[C@@H](C)[C@@H](O)[C@H]1C(=O)N[C@@H](CC)C(=O)N(C)CC(=O)N(C)[C@@H](CC(C)C)C(=O)N[C@@H](C(C)C)C(=O)N(C)[C@@H](CC(C)C)C(=O)N[C@@H](C)C(=O)N[C@H](C)C(=O)N(C)[C@@H](CC(C)C)C(=O)N(C)[C@@H](CC(C)C)C(=O)N(C)[C@@H](C(C)C)C(=O)N1C` [CYCLOSPORINE], the inhibition at 1 µM in data set [7] turned out to be 93.5%.
